Source: ChEMBL document CHEMBL2396604, “Synthesis and structure activity relationship of tetrahydroisoquinoline-based potentiators of GluN2C and GluN2D containing N-methyl-D-aspartate receptors” (J Med Chem, 2013)
Active and inactive are the calls of the source. The rule behind the calls is not given here.

Assays:
[1] = biological target: Glutamate NMDA receptor; Grin1/Grin2a (Rattus norvegicus) (UniProt P35439+Q00959); assay: Activity at rat recombinant GluN1/GluN2A receptor expressed in Xenopus oocytes assessed as potentiation of glycine/glutamate-induced effect at 100 uM by two-electrode voltage clamp technique relative to control; format: cell-based; details: Oocyte
Procedure, shortened: (§1)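 Two-electrode voltage clamp of oocytes at -40 mV, 2–5 days after cRNA injection. Bath solution (mM) 90 NaCl, 1.0 KCl, 0.5 BaCl₂, 0.005 EDTA, 10 HEPES, pH 7.4, 23°C. Compound applied with 100 µM glutamate plus 30 µM glycine; DMSO 0.05–0.5% final. Current expressed as percent of response without compound. For GluN2A, some oocytes were pretreated with 50 µM BAPTA-AM for 10 min or injected with K-BAPTA.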

[2] = biological target: Glutamate receptor 1 (Rattus norvegicus) (UniProt P19490); assay: Activity at rat recombinant GluA1 receptor expressed in Xenopus oocytes assessed as effect on glutamate-induced response by two-electrode voltage clamp technique; format: cell-based; details: Oocyte
Procedure, shortened: (§2)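 Oocytes injected with 1–5 ng cRNA, kept in Barth's solution at 15°C for 2–5 days. Clamped at -40 mV in 90 NaCl, 1.0 KCl, 0.5 BaCl₂, 0.005 EDTA, 10 HEPES (mM), pH 7.4, 23°C. Receptors activated by 100 µM glutamate with compound co-applied. GluK2 oocytes pretreated with 10 µM concanavalin A for 10 min. DMSO 0.05–0.5% final.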

[3] = biological target: Glutamate receptor ionotropic, kainate 2 (Rattus norvegicus) (UniProt P42260); assay: Activity at rat recombinant GluK2 receptor expressed in Xenopus oocytes assessed as effect on glutamate-induced response by two-electrode voltage clamp technique; format: cell-based; details: Oocyte; procedure, shortened: as §2
[4] = biological target: Glutamate NMDA receptor; Grin1/Grin2b (Rattus norvegicus) (UniProt P35439+Q00960); assay: Activity at rat recombinant GluN1/GluN2B receptor expressed in Xenopus oocytes assessed as potentiation of glycine/glutamate-induced effect at 100 uM by two-electrode voltage clamp technique relative to control; format: cell-based; details: Oocyte; procedure, shortened: as §1
[5] = biological target: Ionotropic glutamate receptor NMDA 1/2D (Rattus norvegicus, UniProt P35439+Q62645); assay: Activity at rat recombinant GluN1/GluN2D receptor assessed as potentiation of glycine/glutamate-induced activation by two-electrode voltage clamp technique; format: protein-complex assay
[6] = biological target: Glutamate NMDA receptor; Grin1/Grin2c (Rattus norvegicus, UniProt P35439+Q00961); assay: Activity at rat recombinant GluN1/GluN2C receptor assessed as potentiation of glycine/glutamate-induced activation by two-electrode voltage clamp technique; format: protein-complex assay
[7] = biological target: Glutamate NMDA receptor; Grin1/Grin2c (Rattus norvegicus) (UniProt P35439+Q00961); assay: Activity at rat recombinant GluN1/GluN2C receptor expressed in Xenopus oocytes assessed as potentiation of glycine/glutamate-induced activation at 100 uM by two-electrode voltage clamp technique relative to control; format: cell-based; details: Oocyte; procedure, shortened: as §1

Glutamate receptor ionotropic, kainate 2 (Rattus norvegicus), sequence (P42260 whole entry): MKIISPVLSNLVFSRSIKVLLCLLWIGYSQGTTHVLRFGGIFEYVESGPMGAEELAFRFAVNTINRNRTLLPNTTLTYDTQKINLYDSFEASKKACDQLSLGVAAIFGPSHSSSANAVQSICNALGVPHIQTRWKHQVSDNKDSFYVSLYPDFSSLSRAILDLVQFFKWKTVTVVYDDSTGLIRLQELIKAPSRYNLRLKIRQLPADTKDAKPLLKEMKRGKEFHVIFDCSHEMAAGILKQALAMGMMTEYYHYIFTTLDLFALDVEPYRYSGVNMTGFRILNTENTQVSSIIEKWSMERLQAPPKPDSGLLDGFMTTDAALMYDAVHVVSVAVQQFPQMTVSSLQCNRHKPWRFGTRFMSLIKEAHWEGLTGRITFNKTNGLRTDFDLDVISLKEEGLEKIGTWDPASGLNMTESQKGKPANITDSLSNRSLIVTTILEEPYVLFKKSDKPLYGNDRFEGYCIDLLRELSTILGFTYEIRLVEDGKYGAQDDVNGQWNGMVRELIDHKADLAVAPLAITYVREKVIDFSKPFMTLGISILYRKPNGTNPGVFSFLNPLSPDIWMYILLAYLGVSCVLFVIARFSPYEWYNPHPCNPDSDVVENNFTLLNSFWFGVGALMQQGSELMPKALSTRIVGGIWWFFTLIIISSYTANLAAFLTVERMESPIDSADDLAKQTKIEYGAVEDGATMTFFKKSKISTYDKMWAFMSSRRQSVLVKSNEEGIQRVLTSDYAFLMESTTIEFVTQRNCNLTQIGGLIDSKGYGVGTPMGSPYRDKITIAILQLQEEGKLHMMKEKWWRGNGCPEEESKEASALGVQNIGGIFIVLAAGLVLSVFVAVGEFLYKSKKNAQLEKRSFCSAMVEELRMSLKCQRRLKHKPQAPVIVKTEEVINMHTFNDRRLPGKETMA
Glutamate receptor 1 (Rattus norvegicus), sequence (P19490 whole entry): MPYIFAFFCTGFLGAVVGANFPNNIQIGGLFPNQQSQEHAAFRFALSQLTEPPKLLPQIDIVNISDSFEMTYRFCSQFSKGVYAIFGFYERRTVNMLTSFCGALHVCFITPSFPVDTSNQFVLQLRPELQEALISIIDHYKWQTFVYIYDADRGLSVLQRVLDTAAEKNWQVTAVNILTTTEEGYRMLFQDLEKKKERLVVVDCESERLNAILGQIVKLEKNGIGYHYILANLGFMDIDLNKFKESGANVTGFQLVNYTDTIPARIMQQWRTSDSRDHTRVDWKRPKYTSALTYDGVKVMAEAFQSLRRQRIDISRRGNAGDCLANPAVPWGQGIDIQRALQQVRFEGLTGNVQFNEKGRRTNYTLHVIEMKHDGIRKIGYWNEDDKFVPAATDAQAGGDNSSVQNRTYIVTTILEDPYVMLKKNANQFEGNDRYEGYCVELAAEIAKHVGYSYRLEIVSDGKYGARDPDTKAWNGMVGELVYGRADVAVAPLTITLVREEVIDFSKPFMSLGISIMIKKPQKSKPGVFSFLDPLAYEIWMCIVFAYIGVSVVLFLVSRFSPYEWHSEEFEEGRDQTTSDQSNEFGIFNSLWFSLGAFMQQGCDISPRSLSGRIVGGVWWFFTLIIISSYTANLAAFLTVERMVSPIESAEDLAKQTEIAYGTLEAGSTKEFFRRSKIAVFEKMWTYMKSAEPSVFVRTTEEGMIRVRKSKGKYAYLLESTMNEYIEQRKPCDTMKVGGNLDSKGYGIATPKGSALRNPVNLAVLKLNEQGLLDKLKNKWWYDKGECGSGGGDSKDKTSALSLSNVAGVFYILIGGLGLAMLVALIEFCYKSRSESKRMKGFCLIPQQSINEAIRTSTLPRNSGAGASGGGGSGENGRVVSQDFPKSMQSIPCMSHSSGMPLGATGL
Ionotropic glutamate receptor NMDA 1/2D, sequence (Q62645 whole entry, other chains not shown): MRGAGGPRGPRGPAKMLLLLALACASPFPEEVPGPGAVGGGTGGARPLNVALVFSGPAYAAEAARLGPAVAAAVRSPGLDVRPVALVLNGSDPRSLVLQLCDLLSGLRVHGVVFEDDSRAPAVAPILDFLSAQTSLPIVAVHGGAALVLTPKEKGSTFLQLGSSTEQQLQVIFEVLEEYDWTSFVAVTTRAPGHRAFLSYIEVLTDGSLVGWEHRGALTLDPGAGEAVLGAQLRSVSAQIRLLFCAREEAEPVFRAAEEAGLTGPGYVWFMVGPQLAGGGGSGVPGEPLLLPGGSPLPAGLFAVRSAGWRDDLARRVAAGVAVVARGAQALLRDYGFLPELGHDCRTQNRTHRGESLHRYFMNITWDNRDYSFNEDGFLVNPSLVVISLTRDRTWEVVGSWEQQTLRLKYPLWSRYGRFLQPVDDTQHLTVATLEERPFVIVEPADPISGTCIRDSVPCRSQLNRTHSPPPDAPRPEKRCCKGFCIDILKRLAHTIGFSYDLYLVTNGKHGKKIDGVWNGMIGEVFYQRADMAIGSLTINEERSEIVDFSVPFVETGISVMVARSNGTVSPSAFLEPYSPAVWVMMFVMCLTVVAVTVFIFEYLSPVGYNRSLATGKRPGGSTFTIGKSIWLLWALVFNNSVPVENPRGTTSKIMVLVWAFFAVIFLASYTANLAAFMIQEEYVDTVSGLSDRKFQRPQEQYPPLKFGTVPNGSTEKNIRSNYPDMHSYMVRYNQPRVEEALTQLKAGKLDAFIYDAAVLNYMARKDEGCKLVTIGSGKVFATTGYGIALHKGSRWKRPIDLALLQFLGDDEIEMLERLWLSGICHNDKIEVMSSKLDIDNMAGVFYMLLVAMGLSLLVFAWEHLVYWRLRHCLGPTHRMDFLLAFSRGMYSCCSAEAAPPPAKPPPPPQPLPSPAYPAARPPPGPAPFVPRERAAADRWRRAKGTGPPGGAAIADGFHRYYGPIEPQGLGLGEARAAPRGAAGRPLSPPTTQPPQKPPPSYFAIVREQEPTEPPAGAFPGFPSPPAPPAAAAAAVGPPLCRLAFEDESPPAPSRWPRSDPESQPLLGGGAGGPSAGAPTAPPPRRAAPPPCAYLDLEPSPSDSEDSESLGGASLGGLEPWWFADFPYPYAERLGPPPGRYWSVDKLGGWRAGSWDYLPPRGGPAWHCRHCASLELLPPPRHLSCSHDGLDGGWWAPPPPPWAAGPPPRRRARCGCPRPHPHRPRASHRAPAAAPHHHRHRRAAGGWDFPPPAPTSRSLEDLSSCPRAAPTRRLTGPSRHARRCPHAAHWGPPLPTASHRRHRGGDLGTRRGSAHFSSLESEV

| SMILES | Activity [2] | EC50 [5] | EC50 [6] | further results |
| --- | --- | --- | --- | --- |
| COc1cc2c(cc1OC)CN(C(=O)c1cccc(Br)c1)CC2 | – | – | – | Activity [1]: 70% |
| COc1cc2c(cc1OC)CN(C(=O)c1ccccc1)CC2 | inactive | – | – | – |
| COc1ccc(OCC2c3cc(OC)c(OC)cc3CCN2C(=O)c2ccccc2)cc1 (racemic) | inactive | 11 µM | 12 µM | Activity [3]: inactive; Activity [4]: Active |
| COc1ccc(OCC2c3cc(OC)c(OC)cc3CCN2C(=O)c2cccc(C)c2)cc1 (racemic) | – | 5.5 µM | 6.2 µM | – |
| COc1ccc(OCC2c3cc(OC)c(OC)cc3CCN2C(=O)c2cccc(Br)c2)cc1 (racemic) | inactive | 2.2 µM | 0.9 µM | Activity [3]: inactive |
| COc1ccc(OCC2c3cc(OC)c(OC)cc3CCN2C(=O)c2cccc([N+](=O)[O-])c2)cc1 (racemic) | – | 13 µM | 11 µM | Activity [1]: 70% |
| COc1ccc(OCC2c3cc(OC)c(OC)cc3CCN2C(=O)c2ccc(Cl)c(Cl)c2)cc1 (racemic) | – | 24 µM | 21 µM | – |
| COc1ccc(OCC2c3cc(OC)c(OC)cc3CCN2C(=O)c2cccc(Cl)c2Cl)cc1 (racemic) | – | – | 1.4 µM | – |
| COc1ccc(OCC2c3cc(OC)c(OC)cc3CCN2C(=S)Nc2cccc(C)c2)cc1 (racemic) | – | 4.9 µM | 5.2 µM | – |
| COc1ccc(OCC2c3cc(OC)c(OC)cc3CCN2C(=O)c2cc(Cl)cc(Cl)c2)cc1 (racemic) | inactive | 1.9 µM | 4.8 µM | – |
| COc1ccc(OCC2c3cc(OC)c(OC)cc3CCN2C(=O)c2ccc(F)c(Cl)c2)cc1 (racemic) | – | 5.3 µM | 5.3 µM | – |
| COc1ccc(OCC2c3cc(OC)c(OC)cc3CCN2C(=O)c2cccc(-c3ccccc3)c2)cc1 (racemic) | – | 3.6 µM | 2.9 µM | – |
| COc1ccc(OCC2c3cc(OC)c(OC)cc3CCN2C(=O)c2cccc(CCl)c2)cc1 (racemic) | inactive | – | 17 µM | Activity [4]: Active |
| COc1ccc(OCC2c3cc(OC)c(OC)cc3CCN2C(=O)c2cccc(C(Cl)Cl)c2)cc1 (racemic) | – | 5.4 µM | 3.7 µM | – |
| COc1ccc(OCC2c3cc(OC)c(OC)cc3CCN2C(=O)c2cccc(C#N)c2)cc1 (racemic) | inactive | 7.7 µM | 29 µM | – |
| COc1ccc(OCC2c3cc(OC)c(OC)cc3CCN2C(=O)c2cccs2)cc1 (racemic) | – | – | 9 µM | – |

| SMILES | Activity [2] | EC50 [5] | EC50 [6] | further results |
| --- | --- | --- | --- | --- |
| CCc1ccc(OCC2c3cc(OC)c(OC)cc3CCN2C(=O)c2ccccc2)cc1 (racemic) | – | – | 23 µM | – |
| COc1cc2c(cc1OC)C(COc1ccc(N(C)C)cc1)N(C(=O)c1cccc(Br)c1)CC2 (racemic) | – | – | 12 µM | – |
| COc1ccc(OCC2c3cc4c(cc3CCN2C(=O)c2cccc(Br)c2)OCO4)cc1 (racemic) | – | 3.4 µM | 3.2 µM | – |
| COc1ccc(OCC2c3c(cc(OC)cc3OC)CCN2C(=O)c2ccccc2)cc1 (racemic) | – | 14 µM | 10 µM | – |
| COc1ccc(OCC2c3ccc(OCc4ccccc4)cc3CCN2C(=O)c2ccccc2)cc1 (racemic) | – | 2.3 µM | 0.7 µM | – |
| COc1ccc(CCC2c3cc(OC)c(OC)cc3CCN2C(=O)c2cccc(Br)c2)cc1 (racemic) | inactive | 15 µM | 11 µM | – |
| CCOc1ccc(OCC2c3cc(OC)c(OC)cc3CCN2C(=O)c2cccc(Br)c2)cc1 (racemic) | – | – | – | Activity [4]: Active |
| CCOc1ccc(OCC2c3cc(OC)c(OC)cc3CCN2C(=O)c2cccc(Cl)c2)cc1 (racemic) | – | – | – | Activity [4]: Active |
| COC(=O)c1ccc(OCC2c3cc(OC)c(OC)cc3CCN2C(=O)c2cccc(Cl)c2)cc1 (racemic) | – | – | – | Activity [4]: Active |
| COc1ccc(OCC2c3cc(OC)c(OC)cc3CCN2C(=O)CN2CCOCC2)cc1 (racemic) | inactive | – | – | – |
| COc1ccc(OCC2c3cc(OC)c(OC)cc3CCN2C(=O)N2CCOCC2)cc1 (racemic) | – | – | – | Activity [4]: Active |
| COc1ccc(OCC2c3cc(OC)c(OC)cc3CCN2C(=O)c2ccc3ccccc3c2)cc1 (racemic) | inactive | – | – | Activity [7]: 136% |
| COc1ccc(OCC2c3cc(OC)c(OC)cc3CCN2C(=O)c2ccccc2C)cc1 (racemic) | – | – | – | Activity [1]: 70% |
| COc1ccc(OCC2c3cc4c(cc3CCN2C(=O)c2ccccc2)OCO4)cc1 (racemic) | – | – | – | Activity [1]: 70% |
| COc1ccc(OCC2c3ccc(OC)cc3CCN2C(=O)c2cccc(Cl)c2)cc1 (racemic) | inactive | – | – | – |

More lines, main results first:

| Activity [2] | EC50 [5] | EC50 [6] | SMILES | further results |
| --- | --- | --- | --- | --- |
| – | – | 4.1 µM | COc1ccc(OCC2c3cc(OC)c(OC)cc3CCN2C(=O)c2ccc(Cl)cc2)cc1 (racemic) | – |
| – | 12 µM | 5.8 µM | COc1ccc(OCC2c3cc(OC)c(OC)cc3CCN2C(=O)c2cccc(OC)c2)cc1 (racemic) | Activity [4]: Active |
| inactive | 35 µM | 35 µM | COc1ccc(/C=C/C2c3cc(OC)c(OC)cc3CCN2C(=O)c2ccccc2)cc1 (racemic) | – |
| – | 1.3 µM | 1.1 µM | COc1ccc(/C=C/C2c3cc(OC)c(OC)cc3CCN2C(=O)c2cccc(Cl)c2)cc1 (racemic) | – |
| inactive | 2.8 µM | 2.8 µM | COc1ccc(/C=C/C2c3cc(OC)c(OC)cc3CCN2C(=O)c2cccc(Br)c2)cc1 (racemic) | – |
| inactive | 1 µM | 1 µM | COc1ccc(/C=C/C2c3ccc(OC)cc3CCN2C(=O)c2cccc(Cl)c2)cc1 (racemic) | – |
| inactive | 7 µM | 7.2 µM | COc1ccc(OCC2c3cc(OC)c(OC)cc3CCN2C(=O)c2cccc(F)c2)cc1 (racemic) | Activity [3]: inactive |
| – | 4.9 µM | 4 µM | COc1ccc(OCC2c3cc(OC)c(OC)cc3CCN2C(=O)c2cccc(I)c2)cc1 (racemic) | – |
| – | 5.3 µM | 5.1 µM | COc1cc2c(cc1OC)C(COc1ccc(SC)cc1)N(C(=O)c1cccc(Cl)c1)CC2 (racemic) | – |
| – | – | 35 µM | COc1cc2c(cc1OC)C(COc1ccc(N(C)C)cc1)N(C(=O)c1cccc(Cl)c1)CC2 (racemic) | – |
| inactive | 7.4 µM | 16 µM | COc1ccc(OCC2c3cc4c(cc3CCN2C(=O)c2cccc(Cl)c2)OCO4)cc1 (racemic) | – |
| – | 9.2 µM | – | COc1ccc(OCC2c3c(cc(OC)cc3OC)CCN2C(=O)c2cccc(Cl)c2)cc1 (racemic) | – |
| – | 7.8 µM | 9 µM | COc1ccc(OCC2c3c(cc(OC)cc3OC)CCN2C(=O)c2cccc(Br)c2)cc1 (racemic) | – |
| – | 5.7 µM | 7.5 µM | COc1ccc(OCC2c3ccc(OC)cc3CCN2C(=O)c2ccccc2)cc1 (racemic) | – |
| inactive | 2.9 µM | 2 µM | COc1ccc(OCC2c3ccc(OC)cc3CCN2C(=O)c2cccc(Br)c2)cc1 (racemic) | – |
| – | 32 µM | 21 µM | COc1ccc(OCC2c3ccc(OC)cc3CCN2C(=O)c2cccc(C(C)=O)c2)cc1 (racemic) | – |
| – | 1.5 µM | 1.4 µM | COc1ccc(OCC2c3cc(C)c(C)cc3CCN2C(=O)c2cccc(Cl)c2)cc1 (racemic) | – |
| – | 1.1 µM | 0.9 µM | COc1ccc(OCC2c3cc(C)c(C)cc3CCN2C(=O)c2cccc(Br)c2)cc1 (racemic) | – |
| – | – | 24 µM | COc1ccc(OCC2c3ccc(C)cc3CCN2C(=O)c2ccccc2)cc1 (racemic) | – |
| – | 4.7 µM | 5 µM | COc1ccc(OCC2c3ccc(C)cc3CCN2C(=O)c2cccc(Cl)c2)cc1 (racemic) | – |
| – | 3.6 µM | 3.2 µM | COc1ccc(OCC2c3ccc(C)cc3CCN2C(=O)c2cccc(Br)c2)cc1 (racemic) | – |
| – | 0.4 µM | 0.4 µM | COc1ccc(OCC2c3ccc(OCc4ccccc4)cc3CCN2C(=O)c2cccc(Cl)c2)cc1 (racemic) | – |
| inactive | 1.7 µM | 1.5 µM | COc1ccc(/C=C/C2c3ccc(OC)cc3CCN2C(=O)c2cccc(Br)c2)cc1 (racemic) | – |
| inactive | – | – | COc1ccc(CCC2c3cc(OC)c(OC)cc3CCN2C(=O)c2cccc(Cl)c2)cc1 (racemic) | – |
